Laboratory results: ChEMBL document CHEMBL1212882, “Phenolic constituents isolated from Fragaria ananassa Duch. inhibit antigen-stimulated degranulation through direct inhibition of spleen tyrosine kinase activation” (Bioorg Med Chem, 2010)
The source made the active and inactive calls. No cut-off for these calls is given here.

Legend:
Type in all cases: cell-based
[1] = target: Tyrosine-protein kinase SYK (Rattus norvegicus) (UniProt Q64725); assay: Inhibition of spleen tyrosine kinase in rat RBL-2H3 cells assessed as inhibition of IgE-induced degranulation at 10 to 100 uM after 1 hr by beta-hexosaminidase release assay
Chain of Tyrosine-protein kinase SYK (Rattus norvegicus) (Q64725 whole entry, looked up): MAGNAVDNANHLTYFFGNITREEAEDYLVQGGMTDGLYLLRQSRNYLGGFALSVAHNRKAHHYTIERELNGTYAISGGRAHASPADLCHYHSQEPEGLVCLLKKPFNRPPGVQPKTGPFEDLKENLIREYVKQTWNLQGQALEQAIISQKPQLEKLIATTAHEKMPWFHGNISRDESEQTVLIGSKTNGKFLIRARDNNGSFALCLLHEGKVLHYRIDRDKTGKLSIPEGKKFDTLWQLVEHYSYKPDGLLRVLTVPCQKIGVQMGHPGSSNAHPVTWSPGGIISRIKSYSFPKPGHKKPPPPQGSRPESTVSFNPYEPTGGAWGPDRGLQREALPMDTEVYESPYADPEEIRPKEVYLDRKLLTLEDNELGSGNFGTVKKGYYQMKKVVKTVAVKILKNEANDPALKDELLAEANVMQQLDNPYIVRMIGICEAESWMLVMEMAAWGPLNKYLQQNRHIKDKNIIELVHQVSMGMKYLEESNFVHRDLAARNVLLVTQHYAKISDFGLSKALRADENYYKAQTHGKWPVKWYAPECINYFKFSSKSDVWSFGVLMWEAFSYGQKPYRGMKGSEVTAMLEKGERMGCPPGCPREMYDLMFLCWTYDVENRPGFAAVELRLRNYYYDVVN
Procedure, shortened: (§1)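 RBL-2H3 cells (2 × 10^4/well) cultured 1 h, then sensitized with anti-DNP IgE 0.45 µg/ml for 24 h. Cells were washed in Siraganian buffer A (PIPES, pH 7.2) and equilibrated in buffer B at 37 °C for 10 min. Compound was added at 37 °C for 30 min, then DNP-BSA 10 µg/ml for 10 min. Supernatant β-hexosaminidase was read with p-nitrophenyl-N-acetyl-β-D-glucosaminide at A405, corrected for direct enzyme inhibition.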

[2] = target: Tyrosine-protein kinase SYK (Rattus norvegicus) (UniProt Q64725); assay: Inhibition of spleen tyrosine kinase in rat RBL-2H3 cells assessed as inhibition of IgE-induced upregulation of cPLA2 level at 50 uM after 30 mins by Western blotting
Procedure, shortened: (§2)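 IgE-sensitized RBL-2H3 cells were pretreated 30 min with 50 µM compound and stimulated with DNP-BSA. Lysates were run on SDS-PAGE and transferred to PVDF. Membranes were blocked 1 h in 5% nonfat milk, probed with primary antibody overnight at 4 °C, then HRP secondary antibody 1 h at room temperature. ECL chemiluminescence detection; three independent experiments.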

[3] = target: Tyrosine-protein kinase SYK (Rattus norvegicus) (UniProt Q64725); assay: Inhibition of spleen tyrosine kinase in rat RBL-2H3 cells assessed as inhibition of IgE-induced upregulation of p38 level at 50 uM after 30 mins by Western blotting; procedure, shortened: as §2
[4] = target: Tyrosine-protein kinase SYK (Rattus norvegicus) (UniProt Q64725); assay: Inhibition of spleen tyrosine kinase in rat RBL-2H3 cells assessed as inhibition of IgE-induced upregulation of phospholipase 2 level at 50 uM after 30 mins by Western blotting; procedure, shortened: as §2
[5] = target: Tyrosine-protein kinase SYK (Rattus norvegicus) (UniProt Q64725); assay: Inhibition of spleen tyrosine kinase in rat RBL-2H3 cells assessed as inhibition of IgE-induced upregulation of phospholipase Cgamma1 level at 50 uM after 30 mins by Western blotting; procedure, shortened: as §2
[6] = target: Tyrosine-protein kinase SYK (Rattus norvegicus) (UniProt Q64725); assay: Inhibition of spleen tyrosine kinase in rat RBL-2H3 cells assessed as inhibition of IgE-induced upregulation of Lyn level at 50 uM after 30 mins by Western blotting; procedure, shortened: as §2
[7] = target: Tyrosine-protein kinase SYK (Rattus norvegicus) (UniProt Q64725); assay: Inhibition of spleen tyrosine kinase in rat RBL-2H3 cells assessed as inhibition of IgE-induced upregulation of ERK1/2 level at 50 uM after 30 mins by Western blotting; procedure, shortened: as §2
[8] = target: Tyrosine-protein kinase SYK (Rattus norvegicus) (UniProt Q64725); assay: Inhibition of spleen tyrosine kinase in rat RBL-2H3 cells assessed as inhibition of IgE-induced degranulation after 1 hr by beta-hexosaminidase release assay; procedure, shortened: as §1
[9] = target: Tyrosine-protein kinase SYK (Rattus norvegicus) (UniProt Q64725); assay: Inhibition of spleen tyrosine kinase in rat RBL-2H3 cells assessed as inhibition of IgE-induced upregulation of JNK level at 50 uM after 30 mins by Western blotting; procedure, shortened: as §2
[10] = target: Tyrosine-protein kinase SYK (Rattus norvegicus) (UniProt Q64725); assay: Inhibition of spleen tyrosine kinase in rat RBL-2H3 cells assessed as inhibition of IgE-induced increase of ROS level at 50 uM after 30 mins by FLIPR assay
Procedure, shortened: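 Sensitized RBL-2H3 cells (5 × 10^4/well) took up 10 µM CM-H2DCFDA for 30 min at 37 °C and were washed twice. Cells were exposed to 50 µM compound for 30 min, then challenged with DNP-BSA 10 µg/ml. DCF fluorescence (ex 490/em 530 nm) was read on a fluorometric imaging plate reader. DPI 200 nM served as control. Means ± SEM, n = 10.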

[11] = target: Tyrosine-protein kinase SYK (Rattus norvegicus) (UniProt Q64725); assay: Inhibition of spleen tyrosine kinase in rat RBL-2H3 cells assessed as inhibition of IgE-induced upregulation of PI3K/Akt level at 50 uM after 30 mins by Western blotting; procedure, shortened: as §2
[12] = target: Tyrosine-protein kinase SYK (Rattus norvegicus) (UniProt Q64725); assay: Inhibition of spleen tyrosine kinase in rat RBL-2H3 cells assessed as inhibition of IgE-induced increase of intracellular calcium level at 50 uM after 30 mins by FLIPR assay
Procedure, shortened: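 IgE-sensitized RBL-2H3 cells (5 × 10^4/well; anti-DNP IgE 0.45 µg/ml, 24 h) were loaded with Fluo-3AM for 1 h. Cells were washed and held 30 min in loading buffer containing 50 µM compound, then stimulated with DNP-BSA 10 µg/ml. Fluorescence (ex 490/em 530 nm) was recorded on a fluorometric imaging plate reader. Means ± SEM, n = 12.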

| inhibition [1] | inhibition [2] | inhibition [3] | inhibition [4] | inhibition [5] | inhibition [6] | inhibition [7] | inhibition [8] | inhibition [9] | inhibition [10] | inhibition [11] | inhibition [12] | Compound |
| --- | --- | --- | --- | --- | --- | --- | --- | --- | --- | --- | --- | --- |
| inactive |  |  |  |  |  |  |  |  |  |  |  | O=C(O)/C=C/c1ccc(O)cc1 |
|  | Active | Active | Active | Active | inactive | Active | Dose-dependent effect | Active | Active | Active | Active | COC(=O)/C=C/c1ccc(O[C@@H]2O[C@H](CO)[C@@H](O)[C@H](O)[C@H]2O)cc1 |
| Active |  |  |  |  |  |  |  |  |  |  |  | O=C(/C=C/c1ccccc1)O[C@@H]1O[C@H](CO)[C@@H](O)[C@H](O)[C@H]1O |
|  |  |  | Active | Active | inactive |  | Dose-dependent effect |  | Active |  | Active | O=C(O)/C=C/c1ccccc1 |
